Source: PubChem BioAssay
CHOP inh – CHOP inhibition in unfolded protein response. inhibition, % at 10 µM. CHO-K1 CHOP-promoter luciferase, tunicamycin-induced, 15-18 h. 220,000 tested, 3.8% active;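 active = compounds that reduced the stress-induced luciferase reporter signal by more than about 70% of percent inhibition, limit read from the data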;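 note: 0% = tunicamycin plus vehicle and 100% = wells without tunicamycin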
UPR XBP1 act – activators of adaptive arm of unfolded protein response (XBP1); CHO-XBP1 luciferase reporter, IRE1-XBP1 UPR activation, luminescence; percent of tunicamycin response, DMSO as zero; activation, % at 20 µM; 330,000 tested, 0.33% active; AID 463104;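 active = versus positive control, 20 µM dose yields 30% or more activation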;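 note: 100% = tunicamycin at 10 µg/mL and 0% = DMSO only wells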
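Assay system: CHO-XBP1 luciferase reporter cells; Schedule: 6 h treatment, 37 °C; Detection: glow luminescence from Steady-Glo reagent; Benchmarks: high control tunicamycin 10 µg/mL final, low control DMSO vehicle only.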
Bfl-1 A1 inh – inhibitors of the anti-apoptotic protein A1, read as caspase activation. MEF A1-2A-BIM cells, Caspase-Glo 3/7 luminescence, 3 h; percent of clofoctol response, vehicle zero. caspase activation, % (test concentration not listed). 330,000 tested, 0.066% active. AID 2462;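 active = over half of replicate activation scores above 10%, or exactly half above 10 with the replicate mean above 10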
CHOP UPR activ – apoptotic UPR (CHOP) activation; 330,000 tested, 0.34% active; AID 449763; CHO-CHOP luciferase reporter, luminescence; percent of tunicamycin response over DMSO baseline; activation, % at 10 µM;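 active = at 10 µM dose, activation of 40% or more, normalized to positive control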;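 note: 100% = tunicamycin at 10 µg/mL and 0% = DMSO alone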
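Assay system: CHO-CHOP cells, stable luciferase reporter of PERK-eIF2a-CHOP signalling / Buffer or medium: F12 plus 10% serum / Compound dosing: one dose, 10 µM in 0.5% DMSO / Times: 6 h compound treatment, 37 °C / Technique: luciferase luminescence / Read-out: % reporter activation, DMSO baseline versus tunicamycin full activation / Benchmarks: tunicamycin and DMSO controls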
* = called active by the depositor; . = no result shown. This is one part of a sample in which hits are shown more often than they occur.

SMILES | CHOP inh | UPR XBP1 act | Bfl-1 A1 inh | CHOP UPR activ
Cc1ccc2oc(=O)cc(/C=C/c3ccccc3)c2c1 | 76* | 0 | 2 | 1
Cc1ccc(N2CC(C(=O)Nc3nnc(SCC(=O)Nc4nc(C)cs4)s3)CC2=O)cc1 (stereo not drawn) | 71* | 3 | 0 | 1
COc1ccc(Cc2n[nH]c(=S)n2N)cc1OC | 2 | 2 | 0 | -2
O=C(Nc1ccc(NC(=O)c2cccs2)cc1)c1ccc(Br)o1 | 90* | 3 | 0 | 1
Cc1ccc2nsnc2c1NS(=O)(=O)c1c(C)ccc2nsnc12 | -8 | -3 | 0 | -3
CN1CCN(c2ccc(C(=O)c3cn(-c4ccc(F)c(Cl)c4)nn3)cc2)CC1 | -50 | 4 | 1 | 5
COc1cc(C(=O)NCCCN2CCCC2=O)cc(Br)c1OCc1ccccc1 | . | 0 | 0 | -3
COc1ccccc1-c1cc(C(F)(F)F)nc(N2CCOCC2)n1 | 72* | -3 | 0 | 0
COc1ccc(/C=N/N2CCN(C3c4ccccc4-c4ccccc43)CC2)cc1O | 92* | -2 | 0 | 3
Cc1ccc(N=C2NC(=O)/C(=C/c3cn(C)c4ccccc34)S2)cc1C | 76* | . | 1 | .
CC/C(=N/Nc1cccc(Cl)c1)c1cnnc(SC)n1 | -5 | -2 | 0 | -1
O=C1/C(=C\c2ccncc2)CCc2ccccc21 | . | 0 | 1 | 1
COc1cc(S(=O)(=O)N2CCN(Cc3ccccc3)CC2)ccc1Br | 78* | -4 | 0 | -1
C/C(CC(=O)Nc1cccc(Cl)c1Cl)=N\NC(=O)c1ccccc1C | 2 | -3 | 0 | -2
N#Cc1nc(-c2ccccc2F)oc1NC1CCCCC1 | 80* | 6 | -1 | 1
C[C@H]1CN([C@@H](C)CO)C(=O)c2cccc(NS(=O)(=O)c3ccc(Cl)cc3)c2O[C@@H]1CN(C)CC1CCCCC1 | . | -5 | -1 | 1
Cc1cc(C)c(N=Cc2c(O)c3ccccc3oc2=O)c(C)c1 | . | 4 | 0 | 4
CC1(C)CC(=O)C(C2C3=C(CC(C)(C)CC3=O)Oc3ccc4ccccc4c32)C(=O)C1 (stereo not drawn) | 77* | -1 | 0 | 2
O=S(=O)(Cc1ncc(C(F)(F)F)cc1Cl)c1ccccc1 | . | -2 | 1 | -1
COc1ccc(N2C(=O)CSC23C(=O)N(CC(=O)NC2CCCC2)c2ccccc23)cc1 (stereo not drawn) | . | -2 | -1 | -2
COCCCN=C1NN=C(c2cc(C)n(Cc3ccco3)c2C)CS1 | 11 | -3 | 0 | -5
NS(=O)(=O)c1ccc(CCNC(=O)c2cc([N+](=O)[O-])ccc2N2CCOCC2)cc1 | . | -2 | 1 | 1
CCc1ccc(CN(Cc2cccnc2)C(=O)/C=C/c2ccc(OC)cc2)cc1 | . | -4 | 0 | 0
N#C/C(=C/c1ccc(-c2ccc(S(N)(=O)=O)cc2)o1)c1nc2ccccc2s1 | 89* | 2 | -2 | 10
O=[N+]([O-])c1cc([N+](=O)[O-])c2cccnc2c1Oc1ccccc1O | 86* | . | 1 | .
SMILES | CHOP inh | UPR XBP1 act | Bfl-1 A1 inh | CHOP UPR activ
Cc1cccc(NC(=O)CCN2C(=O)c3ccccc3S2(=O)=O)c1C | . | 0 | 1 | -1
O=C(NCCN1C(=O)S/C(=C\c2ccc(Cl)c(Cl)c2)C1=O)c1ccc2c(c1)C(=O)N(Cc1ccncc1)C2=O | 88* | 3 | -1 | 7
Cc1cc(=O)n2[nH]c(=O)c(N=Nc3ccccc3)c2[nH]1 | 12 | -2 | -5 | 1
C=CCn1c(SCC(O)Cn2c3ccccc3c3ccccc32)nnc1-c1ccco1 (stereo not drawn) | 77* | 2 | 0 | -2
c1ccc2cc(CCO[C@H]3CCCCO3)ncc2c1 | . | -6 | 0 | -3
CCN(Cc1nc(-c2cccc(C)c2)no1)C(=O)c1ccc2c(c1)OCO2 | . | -4 | 0 | 2
CCOc1ccc(N(CC(=O)Nc2cccc(F)c2)S(=O)(=O)c2c(C)noc2C)cc1 | 72* | -6 | -1 | -3
COc1ccc(N/C=C(\C#N)c2ccc(OCCCF)cc2)cc1 | 8 | 0 | -1 | 0
O=C(Nc1cccc(NC(=O)c2cccs2)c1)c1ccc(Br)o1 | . | -6 | 0 | -1
C[C@@H]1CN([C@H](C)CO)C(=O)Cc2cc(NS(=O)(=O)c3ccc(F)cc3)ccc2O[C@H]1CN(C)Cc1ccc(C(=O)O)cc1 | . | -3 | 0 | 1
COc1cccc(CNC(=O)COC(=O)CCS(=O)(=O)c2ccc(C)cc2)c1 | . | -1 | . | 0
Cc1ccc(C2NC(c3ccc(C)cc3)C(C)C(=NO)C2C)cc1 (stereo not drawn) | 84* | -3 | 0 | 2
Cc1ccc(N2C(=O)c3cccc4c([N+](=O)[O-])ccc(c34)C2=O)c2cccnc12 | 95* | -4 | 1 | -3
COc1ccc(OCCCC(=O)OCC(=O)Nc2ncc(Cl)cc2Cl)cc1 | . | 1 | . | -1
CC(C)Cc1nnc(NC(=O)CCC(=O)Nc2ccccc2)s1 | . | -1 | 0 | 2
S=C(Nc1ccc(Oc2ccccc2)cc1)NC1CCCCC1 | 75* | -1 | 0 | 0
Cc1ccc(NS(=O)(=O)c2ccc(C3CCCCC3)cc2)cc1 | 95* | -3 | -1 | -1
Cc1noc(C)c1C(=O)N(CC(=O)Nc1ccccc1Br)Cc1ccco1 | . | 1 | 0 | 0
COc1ccccc1N1CCN(C2CCCN(C(=O)c3ccccn3)C2)CC1 (stereo not drawn) | . | -3 | 1 | 3
COc1ccc(C(=O)N2CCN(C(=O)Cc3ccccc3)CC2)cc1 | -5 | -1 | 0 | 0
COc1ccc(C(=O)Nc2ccc(N3CCN(Cc4ccccc4)CC3)cc2)cc1 | -9 | -2 | 2 | -1
Cc1nc(NC(=O)/C=C/c2ccccc2)sc1C(=O)Nc1ccccc1 | 92* | -1 | 1 | 2
Cc1cc(C)nc(SCc2ccc(C(=O)NNC(=O)Nc3cccc(Cl)c3)cc2)n1 | 96* | . | 1 | .
COc1cc(OC)c(C(=O)NC2CCCc3ccccc32)cc1OC (stereo not drawn) | . | 13 | 1 | -1
CN(C)c1ccc(C(=O)Nc2nc3c(s2)CCCC3)cc1 | 92* | -7 | -6 | -6
CCN1C/C(=C/c2cccc([N+](=O)[O-])c2)C(=O)/C(=C/c2cccc([N+](=O)[O-])c2)C1 | 111* | . | 3 | .
O=C(CNC(=O)C1CCCCC1)OCn1nnc2ccccc2c1=O | 36 | -2 | 0 | 1
COc1ccc(C(=O)NC(C)c2nnc(SCC(=O)NC3CCCC3)n2C)cc1 (stereo not drawn) | . | 3 | 2 | 2
O=C1CC(c2ccco2)Cc2nc(NCC3CCCO3)ncc21 (stereo not drawn) | 82* | -2 | 0 | -1
O=C(Nc1cccc(Cl)c1)Nc1nnc(CC2=CCCCC2)s1 | 93* | 7 | 0 | 0
